Laboratory results published in article PMC3188381 (Anti-cancer drugs, 2011).
Where two headings read alike, the source gives them in different places.

Experiments:
[1] = test system: SKOV3 ovarian cancer cells; assay: Proliferation assay; type: cell-based, human; settings: read-out: IC50 (μM) SKOV3
[2] = test system: OVCA432 ovarian cancer cells; assay: Proliferation assay; type: cell-based, human; settings: read-out: IC50 (μM) OVCA432
[3] = test system: SKOV3 cells; assay: Western blot of cell lysates, SKOV3; type: cell-based, human; settings: for Cleaved PARP protein expression / Cleaved caspase-3 protein expression: SKOV3, 24 hours, 50 μM LiCl, 5 μM 9ING41, 25 μM SB216763
Outline: (§1)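 Lysates taken after 24 h treatment with test compound or 0.1% DMSO, in Tris-HCl pH 7.6/NaCl/NP-40/deoxycholate/SDS buffer with protease and phosphatase inhibitors, protein equalised by BCA. Run on reducing 10% Bis-Tris gels and transferred to PVDF. Blocked in 5% milk TBS-T; cleaved caspase-3 in 5% BSA PBS-0.5% tween; cyclin D1 in 5% BSA TBS-T. Probed with rabbit primaries (total GSK3β, actin as controls) and HRP anti-rabbit, detected by chemiluminescence. Densitometry from triplicate blots.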

[4] = test system: SKOV3 xenograft; settings: drugs and cells mixed before subcutaneous injection; cited from earlier work
[5] = test system: SKOV3 ovarian cancer cells; settings: cited from earlier work
[6] = test system: OVCA432 cells; assay: Western blot of cell lysates, OVCA432; type: cell-based, human; settings: for Cleaved PARP protein expression / Cleaved caspase-3 protein expression: OVCA432, 24 hours, 50 μM LiCl, 5 μM 9ING41, 25 μM SB216763
Outline: as §1

[7] = test system: OVCA432 cells; assay: DAPI staining for apoptotic cells, OVCA432; type: cell-based, human; settings: OVCA432, 24 hrs; 50 μM LiCl, 5 μM 9ING41, 25 μM SB216763; vs DMSO
Outline: (§2)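 OVCA432 grown in supplemented MEM and SKOV3 in McCoy's 5A, both with 10% FBS, at 37 °C, 5% CO2. Cells plated at 5 × 10^4 per chamber-slide well and left to attach overnight. Exposed one day to test compound or 0.1% DMSO, then fixed in 4% paraformaldehyde and mounted in DAPI medium. Nuclei with condensed DNA or […] fragmentation counted in 3 fields (20× objective), triplicate experiments.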

[8] = test system: OVCA432 cells; assay: TUNEL staining, OVCA432; type: cell-based, human; settings: OVCA432, 24 hours, 5 μM 9ING41; vs DMSO
Outline: (§3)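 Cells plated at 5 × 10^4 per chamber-slide well, attached overnight at 37 °C, then treated 24 h with test compound or 0.1% DMSO. Fixed in 4% paraformaldehyde. Stained with a colorimetric TUNEL kit per manufacturer. Brown TUNEL-positive cells counted in 3 fields imaged with a 20× objective, from triplicate experiments.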

[9] = Range-finding toxicity study; settings: rats, oral, 8 days observation
[10] = test system: SKOV3 cells; assay: DAPI staining for apoptotic cells, SKOV3; type: cell-based, human; settings: SKOV3, 24 hrs; 5 μM 9ING41; vs DMSO
Outline: as §2

[11] = Bioavailability and plasma pharmacokinetics; type: in vivo, Sprague-Dawley rats; settings: rat
Outline: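 Male Sprague-Dawley rats dosed at 10 mg/kg iv and 400 mg/kg po. Blood drawn into EDTA (n=3), kept on ice and processed within 30 min. Plasma spun at 2–8 °C for 15 min and stored at -80 °C. Acetonitrile with 100 ng/ml hexylnicotinate internal standard added, then vortexed and centrifuged at 18000g. Supernatant run by LC-MS/MS. Non-compartmental PK analysis.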

[12] = test system: SKOV3 cells; assay: TUNEL staining, SKOV3; type: cell-based, human; settings: SKOV3, 24 hours, 5 μM 9ING41; vs DMSO
Outline: as §3

[13] = SKOV3 cells, 4 days (96 hours), concentration required to kill 50% of the cells
[14] = OVCA432 cells, 4 days (96 hours), concentration required to kill 50% of the cells

COc1cccc2c(C3=C(c4cn(C)c5cc(Cl)c(F)cc45)C(=O)NC3=O)coc12 [9-ING-87]
IC50 [1, 13]: 42.7 µM | IC50 [2, 14]: 10.7 µM

[Cl-].[Li+] [LiCl, Lithium chloride, reference compound]
Cleaved PARP protein expression [3]: absence | Cleaved caspase-3 protein expression [3]: absence | SKOV3 tumor growth [4]: significantly slow SKOV3 tumor growth | Growth inhibition of SKOV3 [5]: growth inhibited | Cleaved PARP protein expression [6]: absence | Cleaved caspase-3 protein expression [6]: absence | Induction of apoptosis (DAPI) [7]: induced apoptosis

Cn1cc(C2=C(c3ccc(Cl)cc3Cl)C(=O)NC2=O)c2ccccc21 [SB216763, reference compound]
Cleaved PARP protein expression [3]: absence | Cleaved caspase-3 protein expression [3]: absence | Growth inhibition of SKOV3 [5]: growth inhibited | IC50 ([1]; Homo sapiens, SK-OV-3, 96 h): > 50 µM | IC50 ([2]; Homo sapiens, OVCA432, 96 h): > 50 µM | Cleaved PARP protein expression [6]: absence | Cleaved caspase-3 protein expression [6]: absence | Induction of apoptosis (DAPI) [7]: induced apoptosis

Cn1cc(C2=C(c3coc4ccc(F)cc34)C(=O)NC2=O)c2cc3c(cc21)OCO3 [9-ING-41]
Apoptosis (TUNEL-positive cells) [8]: significantly increased apoptosis | Cyclin D1 expression ([3]; SKOV3, 5 μM 9ING41, 24 hours): increased | Phosphorylation of GSK3β ser9 (normalized to total GSK3β) ([3]; SKOV3, 5 μM 9ING41, 24 hours): increased phosphorylation | Phosphorylation of glycogen synthase ([3]; SKOV3, 5 μM 9ING41, 24 hours): significantly inhibited | Cleaved PARP protein expression [3]: cleaved product of PARP was detected | Cleaved caspase-3 protein expression [3]: increase in cleaved caspase-3 | Maximum tolerated dose (MTD) [9]: greater than 500 mg/kg | Induction of apoptosis (DAPI) [10]: induced apoptosis | AUC (area under the concentration-time curve) ([11]; iv 10 mg/kg): 2740 ng·h/mL | CL (systematic clearance) ([11]; iv 10 mg/kg): 61.5 mL/min/kg | Co (plasma concentration at T = 0) ([11]; iv 10 mg/kg): 1390 ng/mL | T1/2 (apparent elimination half-life) ([11]; iv 10 mg/kg): 4.85 h | V (volume of distribution) ([11]; iv 10 mg/kg): 26.2 L/kg | Elimination half-life ([11]; iv 10 mg/kg and po 400 mg/kg): 4.0 to 4.85 h | Volumes of distribution ([11]; iv 10 mg/kg and po 400 mg/kg): ≥ 26 L/kg | Plasma level C ([11]; iv 10 mg/kg, 0.083 h): 1390 ng/mL | Plasma level C ([11]; iv 10 mg/kg, 0.167 h): 1410 ng/mL | Plasma level C ([11]; iv 10 mg/kg, 0.5 h): 1190 ng/mL | Plasma level C ([11]; iv 10 mg/kg, 1 h): 690 ng/mL | Plasma level C ([11]; iv 10 mg/kg, 2 h): 367 ng/mL | Plasma level C ([11]; iv 10 mg/kg, 4 h): 139 ng/mL | Plasma level C ([11]; iv 10 mg/kg, 6 h): 77 ng/mL | Plasma level C ([11]; iv 10 mg/kg, 8 h): 41 ng/mL | Plasma level C ([11]; iv 10 mg/kg, 24 h): 6.7 ng/mL | AUC (area under the concentration-time curve) ([11]; po 400 mg/kg): 4950 ng·h/mL | CL (systematic clearance) ([11]; po 400 mg/kg): 2210 mL/min/kg | T1/2 (apparent elimination half-life) ([11]; po 400 mg/kg): 4.0 h | V (volume of distribution) ([11]; po 400 mg/kg): 810 L/kg | F (bioavailability) ([11]; po 400 mg/kg vs iv 10 mg/kg): 4.5% | Plasma level C ([11]; po 400 mg/kg, 0.083 h): 4.7 ng/mL | Plasma level C ([11]; po 400 mg/kg, 0.167 h): 18.2 ng/mL | Plasma level C ([11]; po 400 mg/kg, 0.5 h): 156 ng/mL | Plasma level C ([11]; po 400 mg/kg, 1 h): 540 ng/mL | Plasma level C ([11]; po 400 mg/kg, 2 h): 820 ng/mL | Plasma level C ([11]; po 400 mg/kg, 4 h): 934 ng/mL | Plasma level C ([11]; po 400 mg/kg, 6 h): 340 ng/mL | Plasma level C ([11]; po 400 mg/kg, 8 h): 123 ng/mL | Plasma level C ([11]; po 400 mg/kg, 24 h): 8.3 ng/mL | IC50 [1, 13]: 10.5 µM | Apoptosis (TUNEL-positive cells) [12]: significantly increased apoptosis | IC50 [2, 14]: 11.2 µM | Phosphorylation of GSK3β ser9 (normalized to total GSK3β) ([6]; OVCA432, 5 μM 9ING41, 24 hours): increased phosphorylation | Phosphorylation of glycogen synthase ([6]; OVCA432, 5 μM 9ING41, 24 hours): significantly inhibited | Cleaved PARP protein expression [6]: cleaved product of PARP was detected | Cleaved caspase-3 protein expression [6]: increase in cleaved caspase-3 | Induction of apoptosis (DAPI) [7]: induced apoptosis
